Drawing on the RNAGym collection of RNA variant scans (doi:10.1126/science.aae0568), this text covers yeast fitness for 167 variants.

B1: tRNA (parent)
chain: GUUCCGUUGGCGUAAUGGUAACGCGUCUCCCUCCUAAGGAGAAGACUGCGGGUUCGAGUCCCGUACGGAACG

This sample holds only a part of the variants without activity.

Variants of B1 are the subject of the data set. In words: yeast fitness relative to wild type (ratio to wild type); higher = fitter; tRNA-Arg(CCU), competitive growth, 37 C, YPD. Summed up:
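A pool of Saccharomyces cerevisiae strains, each with a tRNA-Arg(CCU) gene variant at the native genomic locus, was competed in YPD at 37°C for 24 hours across six parallel replicates. The variants had been chemically synthesised at a 3% per-site mutation rate over 69 sites, and gene amplicons before and after competition were read by 100-nucleotide paired-end sequencing. Darwinian fitness relative to wild type rested on changes in genotype frequencies. Genotypes required ≥ 100 starting reads, and estimates < 0.5 were set to 0.5.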
Turning to G23A C34U A43U G44C, the yeast fitness was not above 0.5. With A20U G48C, the yeast fitness amounted to 0.84. On to G23U C30A C55G A57C C62G G68C, for which the yeast fitness was not above 0.5. Regarding C11U U28A C29U, the yeast fitness amounted to 0.93. As for C30G C34A C49G G50A U59C, the yeast fitness is not above 0.5. Then C27G C55G A70U, with 0.617; and G9A U26A A43U C55U, with not above 0.5; and C4A A42G U64A, with not above 0.5. Regarding G12A C46G A57C, the yeast fitness was not above 0.5. Turning to A42U C66A, the yeast fitness came out at 0.702.

Regarding C33G A40G A43G G44A, the yeast fitness was not above 0.5. In the case of C24U A42U, the yeast fitness was determined as 0.875. Then C11G U32G A69C A70U, with not above 0.5. Then C5U A45G C49G U59C C60U A69C, with not above 0.5; and C11A A37G A40G A43G G52C U59G, with not above 0.5; and A37U A69U, with 0.723. Take C11G A14U C24A A57C: the yeast fitness was found to be 0.572. As to U7A C27U C66A, the yeast fitness was not above 0.5. For U16G C22G A70G, the yeast fitness came to 0.767. With U7C C34U A70G, the yeast fitness was not above 0.5.

For the variant U2G C31A, the yeast fitness was 0.788. In the case of U3C C4U A57G, the yeast fitness is 0.677. For the variant C11U C34A A70G, the yeast fitness stood at 0.581. Then C5G C22A, with 0.766; and C11A U26A, with 0.687; and C5A A15U A21U C66U G67U A70G, with not above 0.5. Regarding U7G C30U G38A, the yeast fitness came out at 0.591. Consider A21G C33A C49U C55G, for which the yeast fitness is not above 0.5. Turning to A20U A65U A70C, the yeast fitness was 0.568. Then C5G C11U G25A, with 0.787; and A37U G67C, with 0.619. For the variant U3A G18C A43C G58C, the yeast fitness is not above 0.5. On to C5U C22G G50C, for which the yeast fitness was not above 0.5.

For C4G G41C C46A, the yeast fitness was 0.709. On to G12A A36C A40U G41C, for which the yeast fitness was 0.576. Then C5G U13G A20U A37G A69U, with not above 0.5. C22G A36C U47A C66G: the yeast fitness is not above 0.5. The value for C5U U16G A57G C62G C66U was not above 0.5. For the variant C33U U47C A57G, the yeast fitness was not above 0.5. The value for U64C A69C A70U was 0.757; that for A43C U64C was 0.997; that for A21C C22U C31U C33U G67A was not above 0.5. Turning to G18C A40U A70G, the yeast fitness amounted to 0.632.

As for U13C A37G G58A, the yeast fitness came to 0.647. The value for C24G A43U was 0.703; that for U2C U59C was 0.996. In the case of G48C C62U A69C, the yeast fitness was found to be 0.701. Consider C27U C30A, for which the yeast fitness came out at 0.773. As to C24A C66U, the yeast fitness worked out at 0.691. The value for C4A G23C C49U G58A A69C was 0.535. With C30U U35C A42C G48C, the yeast fitness is not above 0.5. As to C4U C24A C55A C62U A65C, the yeast fitness was not above 0.5. For the variant C22U A42G C61U, the yeast fitness is 0.612. For A20U A40G G50A, the yeast fitness was not above 0.5. The value for C11U C22U A57U A70C was not above 0.5; that for A14U C66U was 0.756. As for G39C A43U A70U, the yeast fitness is 0.691.

In the case of C11U A15G C27G C46U, the yeast fitness is 0.548. Turning to A20G A40U G58C, the yeast fitness was found to be 0.77.

For the variant A20C A69C, the yeast fitness was 1.13. In the case of U3G C11U A40U, the yeast fitness was found to be 0.529.

As for U8C C30G C31G G48A, the yeast fitness was not above 0.5.

G52A C66U: the yeast fitness was found to be 0.706. For the variant U7A U19A A20C A40G A69U, the yeast fitness is 0.503.

With G6A U8C U54C, the yeast fitness came out at 0.552. As for C29U A37U C46U, the yeast fitness was 0.602. The value for C5U A42G A45G C55G was not above 0.5; that for G9U C29G A65U was not above 0.5; that for G9C C27A C55U was not above 0.5.

For the variant A21G A57U, the yeast fitness is 0.97. Turning to A20U G25A C66U, the yeast fitness was determined as 0.761. Turning to U19C A43U, the yeast fitness amounted to 1.03. As to G6A A21U C33U, the yeast fitness is 0.525.

U28A G58C: the yeast fitness came to 0.798. The value for U7C A20U was 0.722; that for U8C G44C C46A was 0.769; that for U2C G6A C11U was 0.587. Then U3C G10A A40C C55G, with not above 0.5; and C11G C30U U35A U53G A70C, with not above 0.5. The value for A43U U59G was 0.81; that for C11G A20U C30G C34A A43C A69C was 0.76; that for G6C C33G A36C was not above 0.5. Turning to U13C A15U C46A A65C, the yeast fitness was not above 0.5. Then U7C A42C G58A, with not above 0.5; and C33G G50A, with 0.614; and C24G C49A C62G G68U, with not above 0.5. Take A15U G25C C49G U59G: the yeast fitness is not above 0.5. The value for G48C U53A C61U was 0.517.

For C49U C61G, the yeast fitness was 0.689.

With C5G A14U U16C G18C U32A, the yeast fitness turned out to be 0.556.

U3C C30A A65G: the yeast fitness is 0.702. As to C5U C29G C34G, the yeast fitness is 0.542. Turning to G9A A14G A37G, the yeast fitness was 0.624.

As to U13A U54A, the yeast fitness was determined as 0.622. Then U7C G56A A65C, with 0.598; and A14G G39C C55A A65G, with not above 0.5; and C5U U8A C46A, with not above 0.5. In the case of C5A C29G A36U A43G, the yeast fitness is not above 0.5. Turning to C24A U35G C46U G68A, the yeast fitness is not above 0.5. Then C4U U8A A37C, with 0.821; and U8A A40G C62A, with not above 0.5; and A20U C34G G48C U59C C61U, with 0.791. Take C5A C11U G18C U19A C27A C33A C61G A70G: the yeast fitness is not above 0.5. As to U19A C24G C27U C30A G52C G56A, the yeast fitness was not above 0.5. As to U7C C24U, the yeast fitness is 0.855.

With C31G A70G, the yeast fitness amounted to 0.914. For G10C G48A U54A A69C, the yeast fitness was not above 0.5. On to G9A U19C C33U A40U U59A, for which the yeast fitness is not above 0.5. Regarding A14C A70C, the yeast fitness was 0.684. As to G10C A37U G58A, the yeast fitness worked out at 0.608. As to A20G C60G A70C, the yeast fitness was 0.604.

For C11A A36U A40C, the yeast fitness was not above 0.5. For C11A G51A A65U, the yeast fitness was not above 0.5. Turning to G17A U64C C66U, the yeast fitness worked out at 0.69.

With U26C U28G C34U G38A, the yeast fitness was not above 0.5. Consider U35A C66U A69U, for which the yeast fitness is not above 0.5. Take C34G A42G G44C C66A: the yeast fitness was not above 0.5. Turning to G10C A57G, the yeast fitness amounted to 0.604. For A15U A45U G68C A70U, the yeast fitness was not above 0.5. On to U2C G12C A14G C29U, for which the yeast fitness was not above 0.5. With U3A G17A C22U U64C, the yeast fitness was not above 0.5. For the variant G6C U53C C62U C66U, the yeast fitness was not above 0.5. As to U7C C27G A69U, the yeast fitness amounted to 0.632. On to A15U C24G, for which the yeast fitness was 0.647. On to C11U C29G A37C A42U A57G C61U G67A, for which the yeast fitness is not above 0.5.

On to C5U U19G C46U A69C, for which the yeast fitness was not above 0.5. Then C4U G12A A20G C22U C62U A65C, with not above 0.5. Take C11G C29U A57G: the yeast fitness was not above 0.5. Take U26A C34G A45G: the yeast fitness was determined as 0.517. Consider C27U C33G C34U C61U G67A G68C, for which the yeast fitness is not above 0.5. For the variant C4G U19C, the yeast fitness came to 0.99. On to C11A C27G G68A, for which the yeast fitness is not above 0.5. For U2A U19A, the yeast fitness turned out to be 0.931.

For the variant G18A A21U U32A, the yeast fitness was 0.593. The value for G10A U26A G63A was not above 0.5. In the case of U7A C49G, the yeast fitness is 0.779.

Take C5G C49U G58C: the yeast fitness is 0.622. The value for U3A U13C was 0.955. As to U2C G25C C31U U32A, the yeast fitness was not above 0.5.

For U2C C11U A37U U53A, the yeast fitness was not above 0.5. The value for A37C G38A was 0.636; that for C49U G52C A57C G63C was not above 0.5; that for A15G U53C C61G was not above 0.5.

For G12A U28G C30U A36C, the yeast fitness was not above 0.5. U2A A15C C30G G67C: the yeast fitness was not above 0.5. As for C29G G39A G41A, the yeast fitness is not above 0.5. For the variant C11G C24G G44C, the yeast fitness was not above 0.5.

For the variant C4G A70U, the yeast fitness was determined as 0.806. On to C5G U8G C11G C49U C61G, for which the yeast fitness is not above 0.5. Consider U32C A45G, for which the yeast fitness turned out to be 0.91. For the variant U19A C22U, the yeast fitness came out at 0.709. Consider C4A A14U C34U U54C, for which the yeast fitness is not above 0.5. Then A21G C29U G41C A42G U53G A57C, with not above 0.5. Consider U2A G44C C46A G56C, for which the yeast fitness was not above 0.5. For the variant C24A C30G, the yeast fitness was not above 0.5. With U2G G10C A43C, the yeast fitness was not above 0.5.

With C5G A15G C66U, the yeast fitness is not above 0.5.

In the case of A14C C33G, the yeast fitness was determined as 0.726. Regarding G6A A57C G58A, the yeast fitness was not above 0.5. The value for U26C C27U A36G was 0.72. As for C34G U59G, the yeast fitness turned out to be 0.534. Consider G10C A14C C24U A70C, for which the yeast fitness is not above 0.5. Turning to C5U C22A C61U A65C, the yeast fitness was not above 0.5. In the case of U13G C31U U35A A57C, the yeast fitness is 0.61.

For the variant A40G C46A G68C, the yeast fitness was 0.633. On to C30G C46U C49G U64A, for which the yeast fitness was not above 0.5. G6A A15G U19C C22A: the yeast fitness is not above 0.5.
